Experimental data taken from ChEMBL document CHEMBL5360562 (Eur J Med Chem, 2023).
≈ marks a conversion by molar mass, not a printed value.

Legend:
[1] = tested on: Acinetobacter baumannii; experiment: Potentiation of Clarithromycin antibacterial activity against Acinetobacter baumannii AB5075 assessed as clarithromycin MIC at 15 uM incubated for 16 hrs by broth microdilution method; assay type: functional
[2] = Stability of compound in human plasma assessed as parent compound remaining measured at 4 hrs; assay type: ADME, cell-free
Summary of the method: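 Compound at 20 μM final in human plasma (from 10 mM DMSO stock), 37 °C; aliquots at 0, 30, 60, 120, 240 min quenched in internal standard in 1:1 ACN/MeOH, centrifuged, supernatant analysed by UPLC-MRM. Peak-area ratio to internal standard expressed as % parent remaining relative to 0 min; half-life calculated.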

[3] = tested on: Acinetobacter baumannii; experiment: Antibacterial activity against Acinetobacter baumannii AB5075 assessed as reduction in bacterial growth incubated for 16 hrs by broth microdilution method; assay type: functional
[4] = Metabolic stability in human liver microsomes assessed as parent compound remaining in presence of NADPH measured at 1 hr by UV-UPLC analysis; assay type: ADME, Microsome
[5] = tested on: Acinetobacter baumannii; experiment: Potentiation of Clarithromycin antibacterial activity against Acinetobacter baumannii AB5075 assessed as fold reduction in clarithromycin MIC at 15 uM incubated for 16 hrs by broth microdilution method; assay type: functional
[6] = Antiproliferative against human HepG2 cells assessed as reduction in cell viability incubated for 24 hrs by XTT assay; assay type: toxicity, cell-based
[7] = tested on: Acinetobacter baumannii; experiment: Potentiation of Clarithromycin antibacterial activity against Acinetobacter baumannii AB5075 assessed as clarithromycin MIC at 5 uM incubated for 16 hrs by broth microdilution method; assay type: functional
[8] = Therapeutic index, ratio of IC50 for antiproliferative against human HepG2 cells assessed as reduction in cell viability to MIC for potentiation of Clarithromycin antibacterial activity against Acinetobacter baumannii […] assessed as clarithromycin MIC; assay type: toxicity, cell-based; conditions: read-out: TI
[9] = tested on: Acinetobacter baumannii; experiment: Potentiation of Clarithromycin antibacterial activity against Acinetobacter baumannii AB5075 assessed as clarithromycin MIC at 7.5 uM incubated for 16 hrs by broth microdilution method; assay type: functional
[10] = tested on: Acinetobacter baumannii; experiment: Potentiation of Clarithromycin antibacterial activity against Acinetobacter baumannii AB5075 assessed as fold reduction in clarithromycin MIC at 7.5 uM incubated for 16 hrs by broth microdilution method; assay type: functional
Summary of the method: (§1)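 Checkerboard-style potentiation by broth microdilution. 6 h day cultures in CAMHB diluted to 5×10^5 CFU/mL. Adjuvant added from 10 mM DMSO stock at fixed concentration throughout. […] Controls: antibiotic alone, adjuvant alone, media only. Incubated stationary at 37 °C for 16 h. MIC is lowest concentration with no visible growth; fold reduction taken against the antibiotic-alone lane.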

[11] = tested on: Acinetobacter baumannii; experiment: Potentiation of Clarithromycin antibacterial activity against Acinetobacter baumannii AB5075 assessed as fold reduction in clarithromycin MIC at 5 uM incubated for 16 hrs by broth microdilution method; assay type: functional; summary of the method: as §1
[12] = tested on: Acinetobacter baumannii; experiment: Potentiation of Clarithromycin antibacterial activity against Acinetobacter baumannii AB3785 assessed as clarithromycin MIC at 10 uM incubated for 16 hrs by broth microdilution method; assay type: functional
[13] = tested on: Acinetobacter baumannii; experiment: Potentiation of Azithromycin antibacterial activity against Acinetobacter baumannii AB5075 assessed as azithromycin MIC at 20 uM incubated for 16 hrs by broth microdilution method; assay type: functional
[14] = tested on: Acinetobacter baumannii; experiment: Potentiation of Clarithromycin antibacterial activity against Acinetobacter baumannii AB5075 assessed as reduction in clarithromycin MIC at 20 uM incubated for 16 hrs by broth microdilution method; assay type: functional
[15] = tested on: Acinetobacter baumannii; experiment: Potentiation of erythromycin antibacterial activity against Acinetobacter baumannii AB5075 assessed as erythromycin MIC at 7.5 uM incubated for 16 hrs by broth microdilution method; assay type: functional
[16] = tested on: Acinetobacter baumannii; experiment: Potentiation of rifampicin antibacterial activity against Acinetobacter baumannii AB5075 assessed as rifampicin MIC at 10 uM incubated for 16 hrs by broth microdilution method; assay type: functional
[17] = tested on: Acinetobacter baumannii; experiment: Potentiation of Clarithromycin antibacterial activity against Acinetobacter baumannii AB5075 assessed as fold reduction in clarithromycin MIC at 10 uM incubated for 16 hrs by broth microdilution method; assay type: functional; summary of the method: as §1
[18] = tested on: Acinetobacter baumannii; experiment: Potentiation of Clarithromycin antibacterial activity against Acinetobacter baumannii AB5075 assessed as fold reduction in clarithromycin MIC at 30 uM incubated for 16 hrs by broth microdilution method; assay type: functional; summary of the method: as §1
[19] = tested on: Acinetobacter baumannii; experiment: Potentiation of rifampicin antibacterial activity against Acinetobacter baumannii AB5075 assessed as rifampicin MIC at 20 uM incubated for 16 hrs by broth microdilution method; assay type: functional
[20] = tested on: Acinetobacter baumannii; experiment: Potentiation of Clarithromycin antibacterial activity against Acinetobacter baumannii AB5075 assessed as clarithromycin MIC at 1.5 uM incubated for 16 hrs by broth microdilution method; assay type: functional; summary of the method: as §1
[21] = tested on: Acinetobacter baumannii; experiment: Potentiation of rifampicin antibacterial activity against Acinetobacter baumannii AB5075 assessed as rifampicin MIC at 30 uM incubated for 16 hrs by broth microdilution method; assay type: functional
[22] = tested on: Acinetobacter baumannii; experiment: Potentiation of rifampicin antibacterial activity against Acinetobacter baumannii AB5075 assessed as fold reduction in rifampicin MIC at 10 uM incubated for 16 hrs by broth microdilution method; assay type: functional
[23] = tested on: Acinetobacter baumannii; experiment: Potentiation of erythromycin antibacterial activity against Acinetobacter baumannii AB5075 assessed as erythromycin MIC at 10 uM incubated for 16 hrs by broth microdilution method; assay type: functional
[24] = tested on: Acinetobacter baumannii; experiment: Potentiation of Clarithromycin antibacterial activity against Acinetobacter baumannii AB4498 assessed as clarithromycin MIC at 10 uM incubated for 16 hrs by broth microdilution method; assay type: functional
[25] = tested on: Acinetobacter baumannii; experiment: Potentiation of Azithromycin antibacterial activity against Acinetobacter baumannii AB5075 assessed as azithromycin MIC at 30 uM incubated for 16 hrs by broth microdilution method; assay type: functional
[26] = tested on: Acinetobacter baumannii; experiment: Potentiation of Azithromycin antibacterial activity against Acinetobacter baumannii AB5075 assessed as azithromycin MIC at 10 uM incubated for 16 hrs by broth microdilution method; assay type: functional
[27] = tested on: Acinetobacter baumannii; experiment: Potentiation of rifampicin antibacterial activity against Acinetobacter baumannii AB5075 assessed as rifampicin MIC at 5 uM incubated for 16 hrs by broth microdilution method; assay type: functional
Summary of the method: (§2)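 A. baumannii AB5075 6 h day cultures in CAMHB subcultured to 5×10^5 CFU/mL; adjuvant added from 10 mM DMSO stock at fixed concentration, then rifampicin (DMSO) twofold serially diluted in adjuvant-containing broth. Antibiotic-alone and adjuvant-alone control lanes.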

[28] = tested on: Acinetobacter baumannii; experiment: Potentiation of Clarithromycin antibacterial activity against Acinetobacter baumannii AB967 assessed as clarithromycin MIC at 10 uM incubated for 16 hrs by broth microdilution method; assay type: functional
[29] = tested on: Acinetobacter baumannii; experiment: Potentiation of Clarithromycin antibacterial activity against Acinetobacter baumannii AB5674 assessed as clarithromycin MIC at 10 uM incubated for 16 hrs by broth microdilution method; assay type: functional
[30] = tested on: Acinetobacter baumannii; experiment: Potentiation of Clarithromycin antibacterial activity against Acinetobacter baumannii AB5711 assessed as clarithromycin MIC at 10 uM incubated for 16 hrs by broth microdilution method; assay type: functional
[31] = tested on: Acinetobacter baumannii; experiment: Potentiation of Clarithromycin antibacterial activity against Acinetobacter baumannii AB5075 assessed as fold reduction in clarithromycin MIC at 1.5 uM incubated for 16 hrs by broth microdilution method; assay type: functional
[32] = tested on: Acinetobacter baumannii; experiment: Potentiation of Clarithromycin antibacterial activity against Acinetobacter baumannii AB5075 assessed as clarithromycin MIC at 2.5 uM incubated for 16 hrs by broth microdilution method; assay type: functional
[33] = tested on: Acinetobacter baumannii; experiment: Potentiation of Clarithromycin antibacterial activity against Acinetobacter baumannii AB3560 assessed as clarithromycin MIC at 10 uM incubated for 16 hrs by broth microdilution method; assay type: functional
[34] = tested on: Acinetobacter baumannii; experiment: Potentiation of Azithromycin antibacterial activity against Acinetobacter baumannii AB5075 assessed as azithromycin MIC at 7.5 uM incubated for 16 hrs by broth microdilution method; assay type: functional
[35] = tested on: Acinetobacter baumannii; experiment: Potentiation of erythromycin antibacterial activity against Acinetobacter baumannii AB5075 assessed as erythromycin MIC at 20 uM incubated for 16 hrs by broth microdilution method; assay type: functional
[36] = tested on: Acinetobacter baumannii; experiment: Potentiation of Clarithromycin antibacterial activity against Acinetobacter baumannii AB5075 assessed as clarithromycin MIC at 30 uM incubated for 16 hrs by broth microdilution method; assay type: functional
[37] = tested on: Acinetobacter baumannii; experiment: Potentiation of Clarithromycin antibacterial activity against Acinetobacter baumannii AB5075 assessed as clarithromycin MIC at 10 uM incubated for 16 hrs by broth microdilution method; assay type: functional
[38] = tested on: Acinetobacter baumannii; experiment: Potentiation of erythromycin antibacterial activity against Acinetobacter baumannii AB5075 assessed as erythromycin MIC at 30 uM incubated for 16 hrs by broth microdilution method; assay type: functional
[39] = tested on: Acinetobacter baumannii; experiment: Potentiation of rifampicin antibacterial activity against Acinetobacter baumannii AB5075 assessed as rifampicin MIC at 7.5 uM incubated for 16 hrs by broth microdilution method; assay type: functional; summary of the method: as §2

Compound `Nc1nc(-c2ccc(NC(=O)Nc3cc(Br)cc(Br)c3)cc2)c[nH]1` has an MIC [1] of 0.125 µg/mL, a Stability [2] of 89% and an MIC [3] of 50 µM (≈ 22.6 µg/mL). The Stability [4] was 54%, the “fold change (FC)” value [5] was 256 and the IC50 at 24 h [6] was 23.2 µg/mL (≈ 51.4 µM). It also gave an MIC [7] of 4 µg/mL, a selectivity ratio [8] of 6.3 and an MIC [9] of 0.25 µg/mL. For the same compound, the “fold change (FC)” value [10] was 128 and the “fold change (FC)” value [11] was 8.
With `Cl.Cl.Nc1nc(-c2cc(F)cc(NC(=O)Nc3cc(F)cc(-c4c[nH]c(N)n4)c3)c2)c[nH]1` the MIC [12] was at most 0.062 µg/mL, the MIC [13] was 1 µg/mL and the “fold change (FC)” value [14] was “>=512”. It also gave an MIC ([14]; Acinetobacter baumannii, AB5075) of at most 0.062 µg/mL, an MIC [15] of 1 µg/mL and a Stability [2] of over 95%. For the same compound, the MIC [16] was 0.031 µg/mL, the “fold change (FC)” value [17] was 256 and the “fold change (FC)” value [18] was “>=512”. It also gave an MIC [19] of 0.007 µg/mL, an MIC [20] of 2 µg/mL and an MIC [21] of 0.003 µg/mL. The “fold change (FC)” value [22] was 32, the MIC [23] was 0.25 µg/mL and the MIC [24] was at most 0.062 µg/mL. For the same compound, the MIC [25] was 0.5 µg/mL, the MIC [26] was 1 µg/mL and the MIC [27] was 0.25 µg/mL. For the same compound, the MIC [3] was over 200 µM, the MIC [28] was at most 0.062 µg/mL and the Stability [4] was 86%. For the same compound, the MIC [29] was at most 0.062 µg/mL, the MIC [30] was 0.125 µg/mL and the “fold change (FC)” value [31] was 16. It also gave an MIC [32] of 1 µg/mL, an MIC [33] of at most 0.062 µg/mL and an IC50 at 24 h [6] of over 256 µg/mL. For the same compound, the MIC [34] was 2 µg/mL, the MIC [35] was 0.25 µg/mL and the MIC [36] was at most 0.062 µg/mL. The MIC [7] was 0.5 µg/mL, the MIC [37] was 0.125 µg/mL and the selectivity ratio [8] was over 353. It also gave an MIC [9] of 0.25 µg/mL, an MIC [38] of 0.125 µg/mL and an MIC [39] of 0.06 µg/mL. For the same compound, the “fold change (FC)” value [10] was 128 and the “fold change (FC)” value [11] was 64.
